Laboratory results from ChEMBL document CHEMBL1139526, “Synthesis, antiviral activity, and mechanism of drug resistance of D- and L-2',3'-didehydro-2',3'-dideoxy-2'-fluorocarbocyclic nucleosides” (J Med Chem, 2005).

Columns and labels:
PBMC [1] = assay: Effective concentration to inhibit HIV-1 activity in human peripheral blood mononuclear cells; format: functional, cell-based
Procedure, shortened: (§1)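 HIV-1 LAI was the reference virus. Human PBM cells were infected in bulk for 1 h at 100 TCID50/1 × 10⁷ cells (flask) or 200 TCID50/6 × 10⁵ cells/well. Cells went into 10-fold serial compound dilutions in RPMI-1640 with 16% FBS, DEAE-dextran and IL-2, 5 days at 37 °C. Read-out was supernatant RT activity ([³H]TTP, poly(rA)·oligo(dT)). EC50 was taken by the median effect method.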

PBMC [2] = assay: Inhibitory concentration was determined against PHA stimulated human peripheral blood mononuclear cells; format: functional, cell-based
Procedure, shortened: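 Uninfected PHA-stimulated PBM cells from healthy HIV/HBV-seronegative donors were isolated by Ficoll-Hypaque and seeded at 5 × 10⁴ cells/well. Cells were incubated 5 days at 37 °C with 10-fold serial dilutions. Read-out was MTT reduction at 570 nm after overnight dye and solubilization. IC50 was taken by median-effect analysis.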

CCRF-CEM = assay: Inhibitory concentration against CEM cell line; format: functional, cell-based; conditions: Homo sapiens
Procedure, shortened: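 CEM T-lymphoblastoid cells in log phase, 2.5 × 10³ cells/well, were exposed to 10-fold serial dilutions for 4 days at 37 °C and 5% CO₂. MTT was added overnight, then solubilized, with absorbance read at 570 nm. IC50 was taken from median-effect analysis.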

Vero = assay: Inhibitory concentration against uninfected Vero cells; format: functional, cell-based; conditions: Chlorocebus sabaeus
Procedure, shortened: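 Uninfected Vero cells in log phase, 5 × 10³ cells/well, were exposed to 10-fold serial drug dilutions for 3 days at 37 °C. Viability was read by MTT overnight, solubilized, at 570 nm. IC50 came from the median effect method.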

PBMC [3] = assay: In vitro effective concentration against HIV-1 in human peripheral blood mononuclear cells; format: functional, cell-based; procedure, shortened: as §1
PBMC [4] = assay: In vitro effective concentration against HBV in human peripheral blood mononuclear cells; format: functional, cell-based
PBMC [5] = assay: Fold increase in ratio of EC50 against HIV-1 M184V to that of EC50 against HIV-1wild type; format: functional, Homo sapiens
Procedure, shortened: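 PHA-stimulated human PBM cells infected in bulk for 1 h with the molecular clones HIV-1 xxBru (wild type) or M184Vpitt, then added to 10-fold serial drug dilutions. Cultured 5 days at 37 °C. Supernatant virus was pelleted and its RT activity measured by [3H]TTP incorporation on poly(rA)·oligo(dT). EC50 by the median effect method; fold increase = EC50 M184V / EC50 xxBru.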

PBMC [6] = assay: (§2) In vitro effective concentration against […] wild type HIV-1 in human peripheral blood mononuclear cells; format: functional
Procedure, shortened: (§3)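 Molecular clones were used: wild-type HIV-1 xxBru and lamivudine-resistant HIV-1 M184Vpitt. Human PBM cells were infected in bulk for 1 h, then cultured in 10-fold serial compound dilutions with IL-2 for 5 days at 37 °C. Pelleted supernatant virus was assayed for RT activity, 2 h at 37 °C with [³H]TTP. EC50/EC90 came from median-effect analysis. Fold increase is M184V EC50 over xxBRU EC50.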

PBMC [7] = assay: In vitro effective concentration against Lamivudine resistant HIV-1 mutant M184V in human peripheral blood mononuclear cells; format: functional
PBMC [8] = assay: as §2; format: functional, cell-based; procedure, shortened: as §3
PBMC [9] = test system: PBMC
MT4 = assay: In vitro effective concentration against HIV-1 in MT-4 cells; format: functional, cell-based; conditions: Homo sapiens

Compound: Nc1ccn([C@H]2C[C@@H](CO)C=C2F)c(=O)n1
- EC50 (PBMC [1]): 37.7 µM
- IC50 (PBMC [2]): > 100 µM
- IC50 (CCRF-CEM): > 100 µM
- IC50 (Vero): > 100 µM

Compound: Nc1ccn([C@@H]2S[C@H](CO)C=C2F)c(=O)n1
- EC50 (PBMC [3]): 1.3 µM

Compound: Nc1ccn([C@@H]2C[C@H](CO)C=C2F)c(=O)n1
- EC50 (PBMC [1]): > 100 µM
- IC50 (PBMC [2]): > 100 µM
- IC50 (CCRF-CEM): > 100 µM
- IC50 (Vero): > 100 µM

Compound: Nc1nc(=O)n([C@H]2C=C(F)[C@@H](CO)S2)cc1F
- EC50 (PBMC [3]): 0.15 µM

Compound: Cc1cn([C@H]2C[C@@H](CO)C=C2F)c(=O)[nH]c1=O
- EC50 (PBMC [1]): > 100 µM
- IC50 (PBMC [2]): > 100 µM
- IC50 (CCRF-CEM): > 100 µM
- IC50 (Vero): > 100 µM

Compound: O=c1ccn([C@@H]2C[C@H](CO)C=C2F)c(=O)[nH]1
- EC50 (PBMC [1]): > 100 µM
- IC50 (PBMC [2]): > 100 µM
- IC50 (CCRF-CEM): > 100 µM
- IC50 (Vero): > 100 µM

Compound: Nc1ncnc2c1ncn2[C@@H]1C[C@H](CO)C=C1F
- EC50 (PBMC [3]): 72.8 µM
- EC50 (PBMC [1]): 72.8 µM
- IC50 (PBMC [2]): > 100 µM
- IC50 (CCRF-CEM): > 100 µM
- IC50 (Vero): > 100 µM

Compound: OC[C@H]1C=C(F)[C@@H](n2cnc3c(O)ncnc32)C1
- EC50 (PBMC [1]): > 100 µM
- IC50 (PBMC [2]): > 100 µM
- IC50 (CCRF-CEM): 91.3 µM
- IC50 (Vero): > 100 µM

Compound: O=c1ccn([C@H]2C[C@@H](CO)C=C2F)c(=O)[nH]1
- EC50 (PBMC [1]): > 100 µM
- IC50 (PBMC [2]): > 100 µM
- IC50 (CCRF-CEM): > 100 µM
- IC50 (Vero): > 100 µM

Compound: Nc1nc(O)c2ncn([C@H]3C[C@@H](CO)C=C3F)c2n1
- EC50 (PBMC [1]): > 100 µM
- IC50 (PBMC [2]): > 100 µM
- IC50 (CCRF-CEM): > 100 µM
- IC50 (Vero): > 100 µM

Compound: Nc1nc(=O)n([C@@H]2O[C@H](CO)C=C2F)cc1F
- EC50 (PBMC [3]): 0.17 µM
- EC50 (PBMC [4]): 0.22 µM

Compound: Nc1nc(O)c2ncn([C@@H]3C[C@H](CO)C=C3F)c2n1
- EC50 (PBMC [3]): 37.8 µM
- EC50 (PBMC [1]): 37.8 µM
- IC50 (PBMC [2]): > 100 µM
- IC50 (CCRF-CEM): > 100 µM
- IC50 (Vero): > 100 µM

Compound: Nc1ncnc2c1ncn2[C@@H]1O[C@H](CO)C=C1F
- EC50 (PBMC [3]): 1.5 µM
- EC50 (PBMC [4]): 1.7 µM

Compound: Nc1ccn([C@H]2C=C(F)[C@@H](CO)S2)c(=O)n1
- EC50 (PBMC [3]): 0.12 µM

Compound: Nc1ncnc2c1ncn2[C@H]1C[C@@H](CO)C=C1F
- Fold increase (PBMC [5]): 98
- EC50 (PBMC [1]): 0.77 µM
- EC90 (PBMC [6]): 8.34 µM
- EC90 (PBMC [7]): > 100 µM
- EC50 (PBMC [8]): 0.77 µM
- IC50 (PBMC [2]): > 100 µM
- IC50 (CCRF-CEM): > 100 µM
- IC50 (Vero): > 100 µM
- EC50 (PBMC [9]): 75.3 µM

Compound: Nc1ccn([C@@H]2O[C@H](CO)C=C2F)c(=O)n1
- EC50 (PBMC [3]): 0.51 µM
- EC50 (PBMC [4]): 0.8 µM

Compound: OC[C@@H]1C=C(F)[C@H](n2cnc3c(O)ncnc32)C1
- EC50 (PBMC [1]): > 100 µM
- IC50 (PBMC [2]): > 100 µM
- IC50 (CCRF-CEM): > 100 µM
- IC50 (Vero): > 100 µM

Compound: Cc1cn([C@@H]2C[C@H](CO)C=C2F)c(=O)[nH]c1=O
- EC50 (PBMC [1]): > 100 µM
- IC50 (PBMC [2]): > 100 µM
- IC50 (CCRF-CEM): > 100 µM
- IC50 (Vero): > 100 µM

Compound: Nc1nc(=O)n([C@H]2C=C(F)C(CO)O2)cc1F (single isomer, unassigned)
- EC50 (PBMC [3]): 0.82 µM

Compound: Nc1ncnc2c1ncn2[C@H]1C=C(F)C(CO)O1 (single isomer, unassigned)
- EC50 (PBMC [3]): 4.4 µM

Compound: Nc1nc2c(ncn2[C@H]2C=C[C@@H](CO)C2)c(=O)[nH]1 [CARBOVIR]
- EC50 (PBMC [3]): 0.55 µM
- IC50 (MT4): 4.6 µM

Compound: Nc1ccn([C@@H]2CS[C@H](CO)O2)c(=O)n1 [LAMIVUDINE]
- EC90 (PBMC [6]): 0.25 µM
- EC50 (PBMC [8]): 0.027 µM

Compound: Cc1cn([C@H]2C[C@H](N=[N+]=[N-])[C@@H](CO)O2)c(=O)[nH]c1=O [ZIDOVUDINE]
- EC50 (PBMC [1]): 0.0018 µM
- IC50 (PBMC [2]): > 100 µM
